What was measured:
[1] = Plasma IACS-010759 exposure versus venous lactate in AML and Solid Tumor cohorts; assay type: in vivo, human
[2] = test system: blasts from the spleen of NSG mice; experiment: Baseline OCR of blasts from the spleen of NSG mice; assay type: in vivo, mouse; settings: 0.1 and 0.3 mg/kg, 5-days on/2-days off
Outline: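 Female NSG mice received 250 cGy cesium irradiation 24 h before tail-vein injection of 0.5 × 10^5 AML PDX cells. Mice were randomized (n=9/group) to vehicle (0.5% methylcellulose) or 0.1, 0.3, 1 or 5 mg/kg test compound, 5 days on/2 days off. Spleens were taken at euthanasia for baseline OCR of blasts. N=5 biologically independent samples; two-sided unpaired t-test.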

[3] = Human plasma concentrations of IACS-010759; assay type: in vivo
Outline: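 Patient plasma (50 μL) was extracted with acetonitrile containing diclofenac internal standard, vortexed 10 min and spun 2000 g for 10 min. Extract was diluted 1:1 with water for LC-MS/MS with the column at 40 °C. MRM transitions were m/z 563.1>172.1 for analyte and 295.9>151.2 for standard. The method was validated over 0.05–50.0 ng/mL.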

AML blasts [4] = experiment: Ratio of mitochondrial to genomic DNA in AML blasts; assay type: cell-based, human; settings: pre- vs post-dose Day 16/21/27/28; p=0.04
C57BL/6J mice [5] = experiment: Spontaneous pain; assay type: in vivo, mouse
AML blasts [6] = experiment: Seahorse oxygen consumption rate of AML blasts from treated patients; assay type: cell-based, human
Outline: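 Fresh heparinised patient blood was mixed with equal-volume EasySep buffer and depleted of CD3/CD19-positive cells with an antibody cocktail. Isolated blasts were counted and used immediately for Seahorse basal and maximal OCR, normalised to cell number, with 2–6 technical replicates. Sampling was pre-dose (C1D1), after one week (C1D7/C1D14) and during extended dosing (C1D15/21/28). A two-sided paired t-test was used.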

C57BL/6J mice [7] = experiment: Sensorimotor function; assay type: in vivo, mouse
Solid Tumor trial = assay type: in vivo, human; settings: for Average highest lactate level during OXPHOS: Solid Tumors
DRG neurons = experiment: Mitochondrial function; assay type: in vivo, mouse
mitochondrial complex I = settings: by binding the ND1 subunit at the entrance to the quinone binding channel; cited from earlier work
ATF3 = ATF3 expression in DRG; assay type: in vivo, mouse; settings: 1 or 5 mg/kg
Outline: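 Mice received test compound (1 or 5 mg/kg) or vehicle orally, once daily, 5 days on/2 off, then another 5 days. DRG were taken 12 days after the last dose and processed as PFA-fixed, OCT-embedded 14 μm frozen sections. Sections were incubated overnight with anti-ATF3 (1:500) in PBS with 2% donkey serum and 0.1% saponin, then Alexa 594 secondary and DAPI. Imaging was confocal. Positive control was spared-nerve-injury DRG; staining was repeated three times.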

PDX AML-04030094 model = experiment: Survival of AML PDX mice; assay type: in vivo, mouse; settings: 1 mg/kg oral, 5-days on/2-days off, NSG AML PDX mice
C57BL/6J mice [8] = experiment: Intraepidermal nerve fiber density in hind paw skin; assay type: in vivo, mouse; settings: highest dose
Outline: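 Male C57BL/6J mice were given vehicle (0.5% methylcellulose) or 1 or 5 mg/kg test compound by oral gavage once daily, 5 days on/2 off, then a further 5 days on. Glabrous hind paw skin was collected 12 days after the final dose. PGP9.5-stained fibres crossing the collagen-stained dermal–epidermal junction were counted by confocal microscopy as IENFs/mm, five random images per mouse. n=12/8/8; one-way ANOVA with Dunnett's; mean ± SE.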

advanced solid tumors = experiment: Solid Tumor trial: response by RECISTv1.1; assay type: in vivo, human
relapsed/refractory AML = experiment: AML trial: response by European LeukemiaNet 2017; assay type: in vivo, human; settings: n=17
Outline: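 Relapsed/refractory AML patients were dosed by cohort. Cohorts 1–2 got 0.5 or 1.0 mg on Day 1 and Day 8 of cycle 1, then daily in later cycles. Cohorts 3–4 got induction of 2.0 or 2.5 mg daily on Days 1–7. Maintenance followed at 0.5 mg once weekly (cohort 3) or 1.0 mg thrice weekly (cohort 4).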

AML trial = assay type: in vivo, human; settings: for Average highest lactate level during OXPHOS: AML
Outline: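 Both trials graded adverse events with NCI CTCAE v4.03. In the AML trial, all patients had close monitoring of lactate, blood pH and electrolytes. Patients with lactate >4 mmol/L, pH <7.30 and symptoms were hospitalised for at least 24 h. Dose-limiting lactic acidosis was lactate >4.0 mmol/L, pH <7.35, low CO2, raised anion gap and/or symptoms, confirmed by arterial sampling.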

AML blasts [9] = experiment: Intracellular metabolites in AML blasts; assay type: cell-based, human
[10] = Plasma lactate in NSG and B6 mice; assay type: in vivo, mouse; settings: escalating doses
C57BL/6J mice [11] = experiment: Mechanical allodynia of hind paws; assay type: in vivo, mouse; settings: 30 mg/kg ACY-1215 co-administered with 0.3 or 1 mg/kg IACS-010759
C57BL/6J mice [12] = assay type: in vivo, mouse; settings: 30 mg/kg ACY-1215 co-administered with IACS-010759
[13] = end of the first 7-day QD dosing vs pre-treatment
[14] = blasts from Patient 17 (highest exposure), p<0.01
[15] = 30 mg/kg ACY-1215 co-administered with IACS-010759

## Cc1nc(-c2nc(-c3ccc(OC(F)(F)F)cc3)no2)nn1Cc1cccc(N2CCC(S(C)(=O)=O)CC2)c1 [IACS-010759]
[1]; equivalent of the nM value
  drug exposure associated with increased probability of elevated lactate: > 4.5 ng/mL
[1]; plasma IACS-010759, AML and Solid Tumor cohorts
  drug exposure associated with increased probability of elevated lactate: > 8 nM
[2]
  modulation of baseline OCR: induced moderate modulation of baseline OCR
[3]; AML and Solid Tumor trials, all dosing schedules
  maintenance of plasma levels of ≥20 nM: not maintained with any dosing schedule
[3]; plasma, patients
  terminal half-life: approximately 16 hours
AML blasts [4]
  ratio between mitochondrial and genomic DNA in blasts: significant increase
C57BL/6J mice [5]; IACS-010759-treated vs vehicle-treated mice
  spontaneous pain: time in the chamber associated with pain relief: spent significantly more time in the chamber associated with pain relief
AML blasts [6]; [13]
  patients with >25% reduction in baseline OCR in blasts: 6/12
  patients with >25% reduction in maximal OCR in blasts: 8/12
AML blasts [6]; extended dosing, among patients with >25% reduction
  patients in whom the decrease in baseline OCR was not maintained: 2/6
C57BL/6J mice [7]; beam walk test, vs vehicle-treated mice
  balance and fine motor function: significant decrease in balance and fine motor function
Solid Tumor trial; Solid Tumor trial
  patients with grade 1–3 peripheral neuropathy: 11 patients
Solid Tumor trial; Solid Tumor trial patients
  grade 1–2 TRAE: myalgia: 30%
  grade 1–2 TRAE: peripheral neuropathy: 35%
  grade 1–2 TRAE: vomiting: 30%
  grade ≥3 TRAE: elevated blood lactate: 9%
  grade ≥3 TRAE: nausea: 9%
  grade ≥3 TRAE: peripheral neuropathy: 4%
  painful neuropathy: not observed
Solid Tumor trial; NP (N=11)
  Average highest lactate level during OXPHOS: 4.5 mmol/L
Solid Tumor trial; Non-NP (N=12)
  Average highest lactate level during OXPHOS: 2.6 mmol/L
DRG neurons; 3–4 hours and 5 weeks after the last dose
  OCR in dorsal root ganglia: dose-dependently inhibited OCR
Mitochondrial complex I
  inhibition of mitochondrial complex I: selectively inhibited mitochondrial complex I
ATF3
  expression of ATF3: did not increase
PDX AML-04030094 model
  extension of median survival: 7 days
C57BL/6J mice [8]
  intraepidermal nerve fiber density (IENF) in hind paw skin: reduced intraepidermal nerve fiber density
Advanced solid tumors
  patients with best response of RECISTv1.1 stable disease: eight
relapsed/refractory AML
  response (European LeukemiaNet 2017): No patient in the AML trial responded
AML trial; AML and Solid Tumor trials
  recommended phase 2 dose (RP2D): no RP2D was established
AML trial; AML trial patients
  grade 1–2 TRAE: elevated blood lactate: 35%
  grade 1–2 TRAE: myalgia: 6%
  grade 1–2 TRAE: peripheral neuropathy: 12%
  grade ≥3 TRAE: peripheral neuropathy: 6%
AML trial; NP (N=6)
  Average highest lactate level during OXPHOS: 3.9 mmol/L
AML trial; Non-NP (N=11)
  Average highest lactate level during OXPHOS: 3.0 mmol/L
AML blasts [9]; blasts from Patient 16
  NAD+ levels: did not affect
AML blasts [9]; blasts from Patient 16 (weakest exposure)
  intracellular NMP, NDP and NTP levels: did not affect levels of NMP, NDP, and NTP
AML blasts [9]; [14]
  intracellular NMP and NDP levels: significantly increased
  intracellular NTP levels: significantly decreased
AML blasts [9]; blasts from Patient 17, p = 0.03
  NAD+ levels: NAD+ levels significantly decreased
AML blasts [9]; blasts from Patient 19
  NAD+ levels: NAD+ levels significantly increased
AML blasts [9]; blasts from Patient 19 (lower exposure), p<0.05
  intracellular NTP levels: significantly reduced NTP levels
[10]; C56Bl6 mice
  plasma lactate: elevated by all doses
[10]; NSG mice
  plasma lactate: only elevated by the 5 mg/kg dose

## O=C(CCCCCCNC(=O)c1cnc(N(c2ccccc2)c2ccccc2)nc1)NO [ACY-1215, reference compound]
C57BL/6J mice [5]; [15]
  effect on IACS-010759-induced spontaneous pain: prevented
C57BL/6J mice [7]; [15]
  effect on IACS-010759-induced sensorimotor deficits: prevented
C57BL/6J mice [11]
  effect on IACS-010759-induced mechanical allodynia: significantly attenuated
DRG neurons; [15]
  effect on IACS-010759-induced reduction of OCR in the DRG: did not prevent
C57BL/6J mice [12]
  effect on IACS-010759-induced damage to the myelin of the sciatic nerve: prevented

Reference: paper PMC11975418 (Nature medicine, 2023)
